Compounds with a hit are over-represented: about 3.6% of the library has one in this group of screens.
MITF TRPM1 HTS – activators of MITF-driven TRPM1 promoter activity in SK-MEL-5 cells. SK-MEL-5 TRPM1-promoter luciferase, 24 h; % of positive control, neutral wells = 0. activation, % at 12.5 µM. actives 0.75% (n = 300,000). AID 588334;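 active = mean activation of at least 80% with every replicate also reaching 80%; inconclusive = mean reaches 80% but some replicate falls short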;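 note: 0% = neutral control wells and 100% = parthenolide positive control wells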
Wnt act – activators of Wnt/beta-catenin signaling | actives 1.2% (n = 300,000) | Wnt/beta-catenin reporter cell assay, activator, plate reader | activation, % at 9.35 µM; in the data active = activation above about 30%, passing the limit was not always enough; inconclusive = no clear call, values can overlap the other calls;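 note: 0% = neutral control wells and 100% = positive control wells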
HSF-1 act – increases HSF-1 driven luciferase reporter signal. NIH3T3-HGL HSF-1 luciferase reporter, MG132, 8 h; 100% = twice DMSO control signal. activation, % at 9 µM. actives 1.7% (n = 300,000);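 active = mean replicate activation of at least 50% with a set share of replicates each reaching 50%; inconclusive = only one of those two conditions met; inactive = mean below 50% and too few replicates reaching it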;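 note: 0% = median of the neutral control wells and 100% = twice that signal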
SR-BI DiI-HDL act – SR-BI HDL lipid transfer activation | CHO ldlA[mSR-BI] cells, DiI-HDL uptake fluorescence, 3 h; 100 = double the neutral-control signal | activation, % at 12.5 µM | actives 0.096% (n = 320,000);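 active = mean replicate activation of at least 60% and every replicate at or above 60%; inconclusive = mean or all-replicate condition met, but not both; inactive = mean below 60% and not all replicates reaching 60%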;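 note: 0% = median plate neutral-control signal and 100% = twice that signal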
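Material: SR-BI-overexpressing, LDLR-lacking CHO cells; schedule: compound exposure 3 h, 37 °C; reagent: DiI-labelled HDL at 10 µg/mL final; technique: bottom-read fluorescence, 550/595 nm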
SR-BI DiI inh – mouse SR-BI HDL lipid transfer inhibition; Q61009; ldlA[mSR-BI] CHO cells, DiI-HDL uptake fluorescence, 3 h; inhibition, % at 12.5 µM; actives 0.96% (n = 320,000); AID 488896;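 active = mean replicate inhibition of at least 70% and a set share of replicates each scoring 70 or more; inconclusive = meets just one of the two criteria; inactive = fails both criteria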;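 note: 0% = median of neutral control wells and 100% = median of positive control wells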
Target sequence (Q61009 whole entry, looked up): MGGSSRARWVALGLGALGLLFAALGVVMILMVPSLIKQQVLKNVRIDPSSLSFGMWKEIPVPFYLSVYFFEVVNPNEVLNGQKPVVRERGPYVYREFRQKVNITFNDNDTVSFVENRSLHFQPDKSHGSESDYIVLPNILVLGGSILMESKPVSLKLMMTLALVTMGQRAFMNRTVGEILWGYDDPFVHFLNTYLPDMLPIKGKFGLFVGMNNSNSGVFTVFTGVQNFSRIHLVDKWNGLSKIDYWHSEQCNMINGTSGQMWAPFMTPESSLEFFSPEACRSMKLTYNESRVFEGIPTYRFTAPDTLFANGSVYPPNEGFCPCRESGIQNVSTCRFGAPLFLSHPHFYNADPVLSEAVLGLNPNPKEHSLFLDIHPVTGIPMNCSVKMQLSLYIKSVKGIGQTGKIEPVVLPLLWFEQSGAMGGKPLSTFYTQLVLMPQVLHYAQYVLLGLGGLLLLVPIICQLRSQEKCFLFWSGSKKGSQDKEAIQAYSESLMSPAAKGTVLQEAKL
Numbers without * were called inactive.

COc1ccc2c(=O)c3ccccc3oc2c1 was read as MITF TRPM1 HTS 104.3*, Wnt act 2.1, HSF-1 act 22.8, SR-BI DiI-HDL act 7.0 and SR-BI DiI inh -7.0.
C=CCN1C(=O)S/C(=C\c2ccc(N3CCOCC3)cc2C)C1=O was read as Wnt act 39.3*, HSF-1 act 13.1, SR-BI DiI-HDL act -36.3 and SR-BI DiI inh 36.3.
O=C(Nc1ccc(NC(=O)N2CCN(c3ccccc3O)CC2)cc1)N1CCN(c2ccccc2O)CC1 was read as MITF TRPM1 HTS 5.9, Wnt act -4.2, HSF-1 act 4.3, SR-BI DiI-HDL act -74.1 and SR-BI DiI inh 74.1*.
`COc1cc(/C=N/NC(=S)NC2CC3CC2C2C=CCC32)ccc1O` (configuration not stated) gave Wnt act 19.5, HSF-1 act -5.1, SR-BI DiI-HDL act -72.6 and SR-BI DiI inh 72.6*.
`CN1CCN(c2ccc(-c3ccnn3C(=O)Nc3ccccc3)cc2)CC1` gave MITF TRPM1 HTS 48.8, Wnt act 44.1*, HSF-1 act 39.0, SR-BI DiI-HDL act 23.1 and SR-BI DiI inh -23.1.
COC(=O)Cc1ccc(NC(=O)c2ccc(Br)o2)cc1 was read as MITF TRPM1 HTS 48.2, Wnt act 8.8, HSF-1 act 8.5, SR-BI DiI-HDL act -7.2 and SR-BI DiI inh 7.2.
Screening COc1ccc2c(c1)oc(=O)c1c3ccccc3[nH]c21 returned MITF TRPM1 HTS 39.6, Wnt act 15.7, HSF-1 act 71.0*, SR-BI DiI-HDL act -41.5 and SR-BI DiI inh 41.5.
`CCOCCCNC(=O)c1ccc(CN2CCc3ccccc3C2)cc1` gave Wnt act 0.2.
c1ccc(-c2nnsc2Sc2ccccn2)cc1 was read as MITF TRPM1 HTS 47.9, Wnt act 36.2*, HSF-1 act 3.2, SR-BI DiI-HDL act 5.5 and SR-BI DiI inh -5.5.
For CC(Cc1ccccn1)NC(=O)c1ccc(OC2CCN(CCc3ccccc3)CC2)cc1 (configuration not stated) the results were MITF TRPM1 HTS 57.9, Wnt act 13.3, HSF-1 act -0.7 and SR-BI DiI inh 10.8.
`COC(=O)[C@H](Cc1ccccc1)N1CC=CS1(=O)=O` gave Wnt act -2.2.
`O=C(Nc1ccccc1C(=O)NC1CC1)c1ccc([N+](=O)[O-])o1` gave MITF TRPM1 HTS -47.1, Wnt act 5.4, SR-BI DiI-HDL act 8.7 and SR-BI DiI inh -8.7.
`CCC(Sc1ncnc2c1nnn2-c1ccc(F)cc1)C(=O)OC` (configuration not stated) gave MITF TRPM1 HTS 5.9, Wnt act 1.6, HSF-1 act 102.8*, SR-BI DiI-HDL act -14.1 and SR-BI DiI inh 14.1.
Screening Cc1ccc(Sc2cnc3ccccc3n2)cc1 returned MITF TRPM1 HTS 88.7*, HSF-1 act 36.2, SR-BI DiI-HDL act 1.3 and SR-BI DiI inh -1.3.
`Cc1ccc(Nc2c([N+](=O)[O-])c(=O)n(C)c3ccccc23)cc1C` gave MITF TRPM1 HTS -14.6, Wnt act -2.4, HSF-1 act -3.5, SR-BI DiI-HDL act -71.2 and SR-BI DiI inh 71.2*.
For OC(c1ccccc1)(c1ccccc1)C1CCN(CCCOc2cccc(C(F)(F)F)c2)CC1 the results were Wnt act -16.6.
CCC1=NN(C(=O)c2ccc(Br)cc2)C(O)(c2ccccc2)C1 (configuration not stated) was read as MITF TRPM1 HTS -8.3, Wnt act -1.8, HSF-1 act 20.0, SR-BI DiI-HDL act -79.5 and SR-BI DiI inh 79.5*.
Screening O=C1C=CC(=O)N1c1ccc(Nc2ccccc2)cc1 returned MITF TRPM1 HTS -14.2, Wnt act -4.2, SR-BI DiI-HDL act -34.0 and SR-BI DiI inh 34.0.
CCOc1cc(/C=C2/NC(=S)NC2=O)ccc1OCc1ccc([N+](=O)[O-])cc1 was read as MITF TRPM1 HTS -63.2, HSF-1 act 32.2, SR-BI DiI-HDL act -72.8 and SR-BI DiI inh 72.8*.
`O=C(OCc1cn([C@H]2C[C@H](c3ccccc3)N(Cc3cccs3)C[C@@H]2O)nn1)c1ccccc1` gave Wnt act -0.3.
CC(C)CSc1nnc2c(n1)[nH]c1ccccc12 was read as MITF TRPM1 HTS -12.1, Wnt act 49.8*, HSF-1 act 58.6*, SR-BI DiI-HDL act 6.2 and SR-BI DiI inh -6.2.
For Cc1ccc(-c2nc3ccccc3s2)cc1NC(=S)NC(=O)/C=C/c1ccco1 the results were MITF TRPM1 HTS -20.8, HSF-1 act 65.5*, SR-BI DiI-HDL act -57.9 and SR-BI DiI inh 57.9.
For CCCCNC(=O)C(NC(=O)c1cccnc1OC)C(=O)c1ccccc1 (configuration not stated) the results were Wnt act 0.8.
CCCCc1c(-c2ccccc2OC)ncn1Cc1cc(F)ccc1F was read as Wnt act -6.5.
Cn1c(=O)c2cc(NC(=O)NCc3ccccc3)ccc2n1Cc1ccc(Cl)cc1 was read as Wnt act -0.8.
`O=C(COc1ccc(CNC[C@H]2O[C@@H](n3ccc(=O)[nH]c3=O)[C@H](O)[C@@H]2O)cc1)Nc1ccccn1` gave Wnt act -3.6.
Screening CC(C)CN(CC(C)C)c1nc(N)c(C#N)c(CC#N)c1C#N returned MITF TRPM1 HTS 7.1, Wnt act -6.2, HSF-1 act 131.9*, SR-BI DiI-HDL act -60.1 and SR-BI DiI inh 60.1.
`C#CCNC(=O)C[C@H]1C[C@@]2(C(=O)OC)C(=C[C@H](COCc3ccccc3)O[C@@H]2C)N(Cc2ccc3c(c2)OCO3)C1=O` gave Wnt act -1.6.
CCC(=O)Nc1ccc2c(c1)ncn2-c1ccc(OC)cc1 was read as MITF TRPM1 HTS 24.5, HSF-1 act 12.0, SR-BI DiI-HDL act 8.9 and SR-BI DiI inh -8.9.
For Cc1ccc(C(=O)OCC(=O)c2ccc(Br)cc2)cc1S(=O)(=O)N1CCOCC1 the results were MITF TRPM1 HTS 8.8, Wnt act -2.9, SR-BI DiI-HDL act -22.3 and SR-BI DiI inh 22.3.
`COCc1c(C(=O)OCC(=O)N2c3ccccc3CC2C)oc2ccccc12` (configuration not stated) gave Wnt act -1.8, HSF-1 act -17.8, SR-BI DiI-HDL act 5.2 and SR-BI DiI inh -5.2.
For c1csc(CNc2nc(NCC3CCCCC3)c3sccc3n2)c1 the results were Wnt act -9.0.
For CC(C)(C)C(=O)Nc1sc2c(c1C#N)CCN(Cc1ccccc1)C2 the results were Wnt act -1.6, HSF-1 act 57.2*, SR-BI DiI-HDL act -36.8 and SR-BI DiI inh 36.8.
`Cc1cc(C)n(-c2ccc(C(=O)Nc3cccc([N+](=O)[O-])c3)cc2)n1` gave MITF TRPM1 HTS 9.2, Wnt act -17.9, HSF-1 act 5.5, SR-BI DiI-HDL act -79.8 and SR-BI DiI inh 79.8*.
Nc1[nH]c(C(=O)c2ccccc2)c(-c2ccc(F)cc2)c1C(=O)c1c[nH]c2ccccc12 was read as Wnt act -0.2.
`N#Cc1ccc(C2CC(OCCF)=CC(=O)O2)cc1` (configuration not stated) gave Wnt act -0.4.

High-throughput results from PubChem.
